From paper PMC3479646 (ChemMedChem, 2011)
Marks after values point to notes of the source that are not given here.

Tests used:
[1] = test system: mice; assay: Pentylenetetrazole; assay type: in vivo; details: 10 μmol kg^−1 i.v. 10 min prior to PTZ 65 mg kg^−1 i.p.; mean ± SEM
[2] = biological target: T1, TRH-R1 (Mus musculus, UniProt P21761); assay: Signaling; assay type: cell-based
T1 sequence (P21761 1-393): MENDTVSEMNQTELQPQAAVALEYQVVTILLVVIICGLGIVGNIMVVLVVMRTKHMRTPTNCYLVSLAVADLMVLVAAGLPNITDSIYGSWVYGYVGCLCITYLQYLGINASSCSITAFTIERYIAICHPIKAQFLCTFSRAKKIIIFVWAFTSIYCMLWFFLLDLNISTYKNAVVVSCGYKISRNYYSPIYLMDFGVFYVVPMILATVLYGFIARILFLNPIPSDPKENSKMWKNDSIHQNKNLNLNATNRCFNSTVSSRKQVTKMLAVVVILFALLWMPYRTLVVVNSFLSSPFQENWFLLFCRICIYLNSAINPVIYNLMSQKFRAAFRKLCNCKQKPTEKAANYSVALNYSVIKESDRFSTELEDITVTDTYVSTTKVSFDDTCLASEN
Summary of the method: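 HEK 293EM cells stably expressing TRH-R1, grown in DMEM with 10 % FBS and hygromycin, were seeded at 1.5 × 10^5 cells/well. After 16 h they were calcium-phosphate co-transfected with CREB and a CREB-driven luciferase reporter. Various concentrations of test compound were added in 1 % FBS medium for 6 h at 37 °C. Lysate luminescence was then read for 10 s, with 0.4 mM luciferin and 2 mM ATP. Data are from duplicates in three experiments.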

[3] = test system: mice; assay: Maximal electric shock; assay type: in vivo; details: 10 μmol kg^−1 i.v. 10 min prior to MES 45 mA for 0.2 s; mean ± SEM
Summary of the method: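 Male Swiss albino mice (20–30 g, n = 6–8/group) received saline vehicle or test compound at 10 μmol kg−1 i.v. via the tail vein. MES (45 mA, corneal electrode, 0.2 s) was applied 10 min later, and the duration of tonic hind limb extension was recorded. Data were analysed by one-way ANOVA with Tukey test versus saline.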

[4] = test system: TRH-R2; assay: Signaling; assay type: cell-based; details: ratio of EC50 at TRH-R1 and TRH-R2
Summary of the method: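 HEK 293EM cells stably expressing TRH-R1 or TRH-R2 were co-transfected with CREB and a CREB-luciferase reporter by calcium phosphate. […] Lysates were read by luminescence (0.4 mM luciferin, 2 mM ATP, 10 s). EC50 (μM) was found at each subtype, mean ±SD, duplicates, three experiments.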

[5] = biological target: T1, TRH-R1; assay: Receptor binding assay, competition with [3H][Nτ
[6] = test system: TRH-R2; assay: Receptor binding assay, competition with [3H][Nτ; details: ratio of Ki at TRH-R1 and TRH-R2; direction differs between compounds
[7] = test system: Swiss albino mice; assay: Antagonism of pentobarbital-induced sleeping time; assay type: in vivo; details: 10 μmol kg^−1 i.v.; for Sleep Time: pentobarbital 50 mg kg^−1 i.p. 10 min later, mean ± SEM; for Decrease in Sleep Time: (1−S/C)×100 relative to control, negative = increase; for effect on pentobarbital-induced sleeping time (in words): compared with control group

| EC50 [2] [µM] | Ki [5] [µM] | Structure (SMILES) | Sleep Time [7] | Decrease in Sleep Time [7] [%] | also measured |
| --- | --- | --- | --- | --- | --- |
| 0.29 | 0.32 | CCCc1nc(C[C@H](NC(=O)[C@@H]2CCC(=O)N2)C(=O)N2CCC[C@H]2C(N)=O)cn1C [Compd 10 a, L-pGlu-L-His(1-methyl-2-propyl)-L-ProNH2] | 41.7 ± 6.1 ^[b] min | 52.7 | effect on pentobarbital-induced sleeping time (in words) [7]: significant decrease in sleeping time; Fold Selectivity (EC50) [4]: 11; Fold Selectivity (Ki) [6]: 1.9 |
|  |  | NC(=O)[C@@H]1CCCN1C(=O)[C@H](CC1=CN2CC1=CC=CC=CC1CCCCN=C12)NC(=O)[C@@H]1CCC(=O)N1 (stereo partly drawn) [Compd 10 l, L-pGlu-L-His(1-benzyl-2-cyclopentyl)-L-ProNH2] | 163.3 ± 18.7 ^[b, ^c] min | −84.7 | effect on pentobarbital-induced sleeping time (in words) [7]: increased the sleeping time significantly |
|  |  | CN1C=C(C[C@H](NC(=O)[C@@H]2CCCC(=O)N2)C(=O)N2CCC[C@H]2C(N)=O)C2CCCCN=C21 (stereo partly drawn) [Compd 16 k] | 108.1 ± 14.4 min | −20.2 |  |
| > 50 | > 50 | Cn1cc(C[C@H](NC(=O)[C@@H]2CCCC(=O)N2)C(=O)N2CCC[C@H]2C(N)=O)nc1C(C)(C)C [Compd 16 j, L-pAad-L-His(1-methyl-2-tert-butyl)-L-Pro-NH2] | 93.1 ± 4.5 min | −3.6 |  |
|  |  | NC(=O)[C@@H]1CCCN1C(=O)[C@H](CC1=CN2CC1=CC=CC=CC1CCN=C12)NC(=O)[C@@H]1CCC(=O)C1 (stereo partly drawn) [Compd 22 d, (1R)-3-Ocp-L-His(1-benzyl-2-cyclopropyl)-L-ProNH2] | 104.9 ± 5.5 min | −16.7 |  |
|  |  | CCCc1nc(C[C@H](NC(=O)[C@@H]2CCCC(=O)N2)C(=O)N2CCC[C@H]2C(N)=O)cn1C [Compd 16 h, L-pAad-L-His(1-methyl-2-propyl)-L-ProNH2] | 98.1 ± 9.4 min | −9.1 |  |
| > 50 | > 50 | CC(C)n1cnc(C[C@H](NC(=O)[C@@H]2CCC(=O)C2)C(=O)N2CCC[C@H]2C(N)=O)c1 [Compd 21 d, (1R)-3-Ocp-L-His(1-isopropyl)-L-ProNH2] | 123.2 ± 5.9 min | −36.8 |  |
|  |  | CC(C)(C)C1=NC=CC=CC=C2CN1C=C2C[C@H](NC(=O)[C@@H]1CCC(=O)C1)C(=O)N1CCC[C@H]1C(N)=O [Compd 22 c, (1R)-3-Ocp-L-His(1-benzyl-2-tert-butyl)-L-ProNH2] | 91.6 ± 3.8 min | −1.9 |  |
|  |  | CN1C=C(C[C@H](NC(=O)[C@@H]2CCCC(=O)N2)C(=O)N2CCC[C@H]2C(N)=O)C23CC4CC(CN=C12)CC(C4)C3 [Compd 16 m, L-pAad-L-His[1-methyl-2-(adamantan-1-yl)]-L-ProNH2] | 76.0 ± 10.9 min | 15.4 |  |
| > 50 | > 50 | CCCc1nc(C[C@H](NC(=O)[C@@H]2CCC(=O)C2)C(=O)N2CCC[C@H]2C(N)=O)cn1C [Compd 22 h, (1R)-3-Ocp-L-His(1-methyl-2-propyl)-L-ProNH2] | 80.2 ± 2.4 min | 10.7 |  |
|  |  | CC(C)c1nc(C[C@H](NC(=O)[C@@H]2CCCC(=O)N2)C(=O)N2CCC[C@H]2C(N)=O)cn1C [Compd 16 i, L-pAad-L-His(1-methyl-2-isopropyl)-L-ProNH2] | 124.3 ± 5.8 min | −38.2 |  |
|  |  | Cn1cc(C[C@H](NC(=O)[C@@H]2CCC(=O)C2)C(=O)N2CCC[C@H]2C(N)=O)nc1C(C)(C)C [Compd 22 j, (1R)-3-Ocp-L-His(1-methyl-2-tert-butyl)-L-ProNH2] | 89.8 ± 3.0 min | −0.01 |  |
| > 50 | > 50 | Cn1cc(C[C@H](NC(=O)[C@@H]2CCC(=O)N2)C(=O)N2CCC[C@H]2C(N)=O)nc1C(C)(C)C [Compd 10 c, L-pGlu-L-His(1-methyl-2-tert-butyl)-L-ProNH2] | 59.6 ± 5.5 min | 32.5 |  |
|  | > 50 | CC(C)c1nc(C[C@H](NC(=O)[C@@H]2CCC(=O)C2)C(=O)N2CCC[C@H]2C(N)=O)cn1C [Compd 22 i, (1R)-3-Ocp-L-His(1-methyl-2-isopropyl)-L-ProNH2] | 39.8 ± 5.5 ^[b, ^c] min | 55.6 |  |
|  |  | CCCC1=NC=CC=CC=C2CN1C=C2C[C@H](NC(=O)[C@@H]1CCC(=O)N1)C(=O)N1CCC[C@H]1C(N)=O [Compd 10 h, L-pGlu-L-His(1-benzyl-2-propyl)-L-ProNH2] | 105.1 ± 5.76 min | −18.8 | effect on pentobarbital-induced sleeping time (in words) [7]: increased the sleeping time significantly |
| > 50 | > 50 | CC(C)c1nc(C[C@H](NC(=O)[C@@H]2CCC(=O)N2)C(=O)N2CCC[C@H]2C(N)=O)cn1C [Compd 10 b, L-pGlu-L-His(1-methyl-2-isopropyl)-L-ProNH2] | 66.2 ± 9.8 min | 25.1 | effect on pentobarbital-induced sleeping time (in words) [7]: significant decrease in sleeping time |
|  |  | CN1C=C(C[C@H](NC(=O)[C@@H]2CCC(=O)C2)C(=O)N2CCC[C@H]2C(N)=O)C2CCCCCN=C21 (stereo partly drawn) [Compd 22 k, (1R)-3-Ocp-L-His(1-methyl-2-cyclohexyl)-L-ProNH2] | 106.2 ± 3.0 min | −18.1 |  |

| Structure (SMILES) | EC50 [2] [µM] | Ki [5] [µM] | Sleep Time [7] | Decrease in Sleep Time [7] [%] | also measured |
| --- | --- | --- | --- | --- | --- |
| CCCn1cnc(C[C@H](NC(=O)[C@@H]2CCC(=O)C2)C(=O)N2CCC[C@H]2C(N)=O)c1 [Compd 21 c, (1R)-3-Ocp-L-His(1-propyl)-L-ProNH2] | 4.6 | 8.1 |  |  | PTZ: Clonic Convulsions Frequency [1]: 1.3 ± 0.21 min⁻¹; PTZ: Clonic Convulsions Onset [1]: 68 ± 3 s; MES: Hind Limb Extension Duration [3]: 12.3 ± 0.90 s; Fold Selectivity (EC50) [4]: 4; Fold Selectivity (Ki) [6]: 1.5 |
| Cn1cnc(C[C@H](NC(=O)[C@@H]2CCC(=O)C2)C(=O)N2CCC[C@H]2C(N)=O)c1 [Compd 21 a, (1 R)-3-Ocp-L-His(1-methyl)-L-ProNH2] | 0.05 | 0.17 |  |  | PTZ: Clonic Convulsions Frequency [1]: 1.3 ± 0.33 min⁻¹; PTZ: Clonic Convulsions Onset [1]: 153 ± 7 ^*^, ^** s; MES: Hind Limb Extension Duration [3]: 10.0 ± 0.60 s; Fold Selectivity (EC50) [4]: 24; decrease in binding affinity for TRH-R1 relative to TRH ([5]; Ki compared with TRH): 10 fold; Fold Selectivity (Ki) [6]: 10.6 |
| CCn1cnc(C[C@H](NC(=O)[C@@H]2CCC(=O)C2)C(=O)N2CCC[C@H]2C(N)=O)c1 [Compd 21 b, (1R)-3-Ocp-L-His(1-ethyl)-L-ProNH2] | 0.14 | 0.1 |  |  | PTZ: Clonic Convulsions Frequency [1]: 1.3 ± 0.21 min⁻¹; PTZ: Clonic Convulsions Onset [1]: 149 ± 8 ^*^, ^** s; MES: Hind Limb Extension Duration [3]: 11.3 ± 1.4 s; Fold Selectivity (EC50) [4]: 4.7; Fold Selectivity (Ki) [6]: 3.2 |
